HIV Rev-RRE inh – inhibitors of HIV-1 Rev-RRE RNA interaction; Rev peptide-RRE RNA binding, FRET; AID 704; P05866; inhibition, % at 8 µM; hit rate 0.79% among 97,000;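 active means inhibition above the screen-wide mean plus 3 SD, cut at about 35% in these data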;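 further: 0% = median DMSO wells and 100% = median Neomycin B control wells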
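Test system: labelled RRE RNA duplex and labelled Rev peptide. Times: 5 min compound–RNA preincubation, then 15 min with peptide, 25 °C. Doses: single-dose 8 µM. Measured by: FRET, excitation 480 nm, emission 540 nm donor and 671 nm acceptor. Measure: % inhibition of FRET ratio versus controls.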
EphB4 antag – blocks human EphB4 binding to ephrin-B2; P54760; EphB4 LBD / TNYL-RAW-Alexa532 peptide, fluorescence polarization; inhibition, % at 7 µM; hit rate 0.15% among 97,000;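 active means inhibition above the screen-wide mean inhibition plus 3 SD, cut at about 15% in these data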;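 further: 0% = DMSO wells and 100% = excess unlabeled TNYL-RAW peptide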
Target sequence (P54760 whole entry, looked up, the tested form may be a part): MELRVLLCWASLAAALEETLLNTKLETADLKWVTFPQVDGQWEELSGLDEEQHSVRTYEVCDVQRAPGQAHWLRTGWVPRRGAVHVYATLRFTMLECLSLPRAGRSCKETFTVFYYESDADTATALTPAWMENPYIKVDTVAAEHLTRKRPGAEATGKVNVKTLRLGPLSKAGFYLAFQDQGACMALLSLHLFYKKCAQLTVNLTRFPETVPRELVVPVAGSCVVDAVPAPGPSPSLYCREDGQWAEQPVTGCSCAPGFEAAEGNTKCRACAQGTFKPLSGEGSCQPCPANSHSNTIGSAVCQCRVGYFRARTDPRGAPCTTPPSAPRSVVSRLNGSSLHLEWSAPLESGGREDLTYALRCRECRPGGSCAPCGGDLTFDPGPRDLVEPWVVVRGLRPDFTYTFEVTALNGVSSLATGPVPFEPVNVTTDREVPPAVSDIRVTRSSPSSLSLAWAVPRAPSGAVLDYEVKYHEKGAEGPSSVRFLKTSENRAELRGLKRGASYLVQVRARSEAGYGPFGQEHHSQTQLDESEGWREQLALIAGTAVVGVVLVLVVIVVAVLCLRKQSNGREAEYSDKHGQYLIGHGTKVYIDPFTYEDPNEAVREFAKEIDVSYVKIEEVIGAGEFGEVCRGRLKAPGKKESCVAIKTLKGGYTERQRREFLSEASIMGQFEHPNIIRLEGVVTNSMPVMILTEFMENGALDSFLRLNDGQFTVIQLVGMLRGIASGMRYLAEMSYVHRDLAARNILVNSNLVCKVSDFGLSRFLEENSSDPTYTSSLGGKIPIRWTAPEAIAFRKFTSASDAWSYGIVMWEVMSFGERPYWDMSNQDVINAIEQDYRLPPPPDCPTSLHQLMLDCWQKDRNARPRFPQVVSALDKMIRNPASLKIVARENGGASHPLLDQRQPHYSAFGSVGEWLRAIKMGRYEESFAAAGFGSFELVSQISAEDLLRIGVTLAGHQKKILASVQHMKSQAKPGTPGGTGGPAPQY
LYP inh 2 – LYP (human) phosphatase inhibition; recombinant LYP catalytic domain, DiFMUP fluorescence; inhibition, % at 2 µM; hit rate 0.21% among 96,000; Q9Y2R2;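 active means inhibition at 2 µM at or above a set limit, the screen mean plus 3 SD, cut at about 24% in these data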;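 further: 0% = DMSO with enzyme and 100% = enzyme fully blocked by orthovanadate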
LYP act – activators of human LYP (PTPN22) phosphatase | AID 697 | recombinant LYP, DiFMUP fluorescence; 0 = plate median, 100 = signal doubled | hit rate 0.11% among 96,000 | activation, % at 2 µM | Q9Y2R2;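 active means activation at 2 µM above a set limit, the mean plus 5 SD, cut at about 37% in these data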
An asterisk follows results filed as active; [ ] = remark or other dose. Sampled rows, rich in hits. Any-hit rate of the full collection: about 1.3%.

SMILES	HIV Rev-RRE inh	EphB4 antag	LYP inh 2	LYP act
COc1ccc(S(=O)(=O)N/N=C(/C)c2cccc(NC(=O)c3ccccc3Cl)c2)cc1	5	0	8	-4
COc1ccc(-n2nc3c(c2NC(=O)C2CCCC2)CS(=O)C3)cc1 (centres undefined)	7	0	0	-1
Cc1ccccc1OCCOc1cccc(/C=N/NC(=O)Cc2nnc(N)s2)c1	3	-2	2	1
CCCN(CCC)CC(O)COc1ccc([N+](=O)[O-])cc1 (centres undefined)	0	-5	7	-2
O=C1S/C(=C/c2ccc(N3CCOCC3)o2)C(=O)N1Cc1c(F)cccc1Cl	126*[fluorescence artefact?]	-1	-4	4
O=C1Cc2ccccc2C(=O)N1Cc1ccccc1	4	1	-10	12
Cn1c(-c2ccc(C=O)s2)nc2c3ccccc3c3ccccc3c21	81*	7	18	-16
O=C(Nc1ccc(OCC(F)(F)C(F)F)c(C(F)(F)F)c1)c1ccccc1O	18	0	-1	5
COc1ccc(C2NC3=C(CCCC3)C(C#N)(C#N)C2(C#N)C#N)cc1 (centres undefined)	46*	-5	13	-15
Cc1nc2c(c(=O)n1CCC1=CCCCC1)c1nc3ccccc3nc1n2/N=C/c1ccccc1	2	3	39*	-39
O=C(O)c1ccc(NS(=O)(=O)c2cc(Cl)ccc2Cl)cc1O	-1	1	-1	-3
COc1ccc(NC(=O)CSc2nnc(-c3cccs3)n2-c2ccccc2)cc1	1	-6	8	-8
CCc1nnc(NC(=O)CSc2nnc(Cc3ccc(OC)cc3)o2)s1	3	5	4	-6
CCCN1CCC2(CC1)C(C#N)=C(N)Oc1c2sc2nc(C)cc(C)c12	50*	4	7	-2
Cc1cc(C)nc(N2CCC(C(=O)NCc3ccccc3)CC2)n1	0	0	-9	8
O=C1c2cccc3c(O)ccc(c23)C(=O)N1Cc1ccccc1	131*[fluorescence artefact?]	10	-6	4
c1ccc2c(c1)CCN(CCCNc1nc3ccccc3n3cnnc13)C2	4	3	1	-3
O=C1S/C(=C\c2ccc(N3CCOCC3)o2)C(=O)N1Cc1c(F)cccc1Cl	121*[fluorescence artefact?]	6	2	0
CC(=Nc1ccc(O)cc1)c1sc2ccccc2c1O	42*	9	6	-7
CCOc1ccc(C2C=C(c3ccc(C)cc3)Nc3nnnn32)cc1 (centres undefined)	39*	0	-8	6
CCOc1ccc(/C=N/NC(=O)COc2ccccc2-c2ccccc2)cc1	-2	-1	1	4
O=C1Oc2ccccc2C2(O)C3CCCCCC3C12 (centres undefined)	-3	-5	10	-8
Cc1ccccc1N1C(=O)c2cccc3c(N(C)CCO)ccc(c23)C1=O	125*[fluorescence artefact?]	3	-1	-2
O=C(Nc1ccncc1)C1COc2ccccc2O1 (centres undefined)	3	-8	-35	32
C=CCNC(=O)c1onc(CSc2ccc(F)cc2)c1C(=O)NCCOC	4	4	0	3
SMILES	HIV Rev-RRE inh	EphB4 antag	LYP inh 2	LYP act
O=C1C2C3C=CC(C4CC34)C2C(=O)N1/N=C/c1ccc(-c2ccc(Cl)cc2[N+](=O)[O-])o1 (centres undefined)	15	-2	5	-2
Nc1cc2c([N+](=O)[O-])cccc2o1	51*	-8	-4	4
CC(=Nc1cccc(C)c1)c1sc2ccccc2c1O	25	-7	-6	10
CCOC(=O)[C@@H]1CCNC[C@@H]1c1ccccc1	141*[fluorescence artefact?]	-7	-4	1
CCOC(=O)C(C(=O)OCC)c1cc(Br)c2noc3c2c1C(=O)c1ccccc1-3	58*	-6	9	-11
O=C(CCC(=O)OC(C(=O)c1ccccc1)c1ccccc1)Nc1ccccc1 (centres undefined)	4	-2	24*	-28
Cc1nn2c(c1-c1ccc(Cl)cc1)N=C(c1ccco1)CC2c1ccccc1 (centres undefined)	19	-2	13	-9
CCOC(=O)c1ccc(NC(=O)CC2NCCNC2=O)cc1 (centres undefined)	3	-6	32*	-30
CCOC(=O)C1=C(O)/C(=C/c2cc(OC)c(OC)c(OC)c2)SC1=Nc1ccc(OC)cc1	1	4	13	-12
Cc1nnc(NC(=O)c2ccccc2Br)s1	7	-1	-1	0
Cc1cc2nnc(SC3CCCCN(C(=O)c4ccc(F)cc4)C3=O)n2c2ccccc12 (centres undefined)	2	4	9	-10
CCCCN(Cc1ccccc1)S(=O)(=O)c1cc(Br)cc2c1N(C(C)=O)C(C)C2 (centres undefined)	13	2	6	-3
CNC(=S)NNC(=O)c1cccn(Cc2ccc(Cl)cc2Cl)c1=O	2	-5	54*	-53
Clc1ccc(-c2cn3nc4c(nc3n2)CCCC4)cc1	38*	2	18	-17
Cc1ccc(C)c(NC(=O)CCC(=O)OC(C(=O)c2ccccc2)c2ccccc2)c1 (centres undefined)	4	2	2	3
O=C(C(c1ccccc1)c1ccccc1)N1CCN(Cc2ccco2)CC1	2	1	-10	4
c1ccc2c(-n3cccn3)cccc2c1	2	-3	6	-3
Cc1csc(NC(=O)c2sc3nc(-c4cccs4)ccc3c2N)n1	102*[fluorescence artefact?]	-5	7	-5
Nc1c(C(=O)C2CC2)sc2nc(-c3ccccc3)cc(C(F)(F)F)c12	112*[fluorescence artefact?]	2	12	-11
O=C(NCc1ccc2[nH]c3c(c2c1)CCCC3)N1CCOCC1	39*	1	8	-10
CCN(CC)c1ccc(/C=c2\sc3nnc(-c4ccccc4Cl)n3c2=O)cc1	134*[fluorescence artefact?]	-6	-6	7
Cc1ccccc1OCC(=O)OC1CCN(C)CC1	10	3	0	2
CCOC(=O)c1sc2ncn(C(C)C(=O)OC)c(=O)c2c1C (centres undefined)	2	3	9	-8
O=C1c2ccccc2-c2cccc(NS(=O)(=O)c3ccc(C(F)(F)F)cc3)c21	100*[fluorescence artefact?]	-1	10	-8
O=C(CSc1n[nH]c(-c2cccs2)n1)N1CCN(S(=O)(=O)c2ccc3ccccc3c2)CC1	2	-4	-2	-1
SMILES	HIV Rev-RRE inh	EphB4 antag	LYP inh 2	LYP act
Nc1ccc2oc3ccc(N)cc3c(=O)c2c1	37*	-2	-4	7
Cc1cccc(C)c1OCC(O)CNS(=O)(=O)c1ccccc1C(=O)N1CCCCC1 (centres undefined)	1	2	4	-4
COc1ccc(NC(=O)CSc2nc3c(c(-c4cccs4)c2C#N)CN(C)CC3)cc1OC	63*	5	-6	10
Cc1ccc(-c2cc(-c3ccccc3)c3c(N)c(S(C)(=O)=O)sc3n2)cc1	10	-3	11	-9
Nc1nc(N)c2sc3nc(C(F)(F)F)cc(C(F)(F)F)c3c2n1	37*	4	1	-2
Cc1ccc(S(=O)(=O)N2CCCN(c3nc4cc(C)ccc4cc3C#N)CC2)cc1	37*	6	2	-2
N=c1oc2c3c4c(cc2cc1C(=O)Nc1ccccc1)CCCN4CCC3	127*[fluorescence artefact?]	3	6	-6
O=C(Nc1cccc(C(F)(F)F)c1)c1cc(-c2ccc(F)cc2)on1	6	5	-1	3
